# Experimental data: ChEMBL document CHEMBL3124849, “Total synthesis of burkholdacs A and B and 5,6,20-tri-epi-burkholdac A: HDAC inhibition and antiproliferative activity” (Eur J Med Chem, 2014)
# Key:
# [1] = test system: OVCAR-3; test: Cytotoxicity against human OVCAR3 cells by SRB assay; type: functional
# Procedure, shortened: (§1)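 Tested at the Japanese Foundation for Cancer Research panel of 39 human cancer cell lines. Five concentrations per compound, spanning 10^-10 to 10^-6 M or 10^-8 to 10^-4 M. Growth measured by sulforhodamine B colorimetry. GI50 is the concentration giving 50% growth inhibition relative to control.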
# [2] = test system: St-4; test: Cytotoxicity against human St-4 cells by SRB assay; type: functional; procedure, shortened: as §1
# [3] = test system: NCI-H522; test: Cytotoxicity against human NCI-H522 cells by SRB assay; type: functional; procedure, shortened: as §1
# [4] = test system: LOX IMVI; test: Cytotoxicity against human LOXIMVI cells by SRB assay; type: functional; procedure, shortened: as §1
# [5] = Selectivity index, ratio of IC50 for mouse HDAC6 to IC50 for human HDAC1
# Procedure, shortened: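 Ratio of HDAC6 IC50 to HDAC1 IC50. Both enzymes were FLAG-immunopurified from transfected 293T cells: human HDAC1 and mouse HDAC6. Each was assayed on Ac-KGLGK(Ac)-MCA with 100 µM DTT at 37 °C for 30 min, developed with trypsin, and AMC read by fluorescence. IC50s are means of ≥3 curves.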
# [6] = test system: PC-3; test: Cytotoxicity against human PC3 cells by SRB assay; type: functional; procedure, shortened: as §1
# [7] = target: T1, Histone deacetylase 1 (Homo sapiens, UniProt Q13547); test: Ratio of FK228 IC50 to compound IC50 for human HDAC1 expressed in human 293T cells; type: cell-based
# T1 sequence (Q13547 whole entry): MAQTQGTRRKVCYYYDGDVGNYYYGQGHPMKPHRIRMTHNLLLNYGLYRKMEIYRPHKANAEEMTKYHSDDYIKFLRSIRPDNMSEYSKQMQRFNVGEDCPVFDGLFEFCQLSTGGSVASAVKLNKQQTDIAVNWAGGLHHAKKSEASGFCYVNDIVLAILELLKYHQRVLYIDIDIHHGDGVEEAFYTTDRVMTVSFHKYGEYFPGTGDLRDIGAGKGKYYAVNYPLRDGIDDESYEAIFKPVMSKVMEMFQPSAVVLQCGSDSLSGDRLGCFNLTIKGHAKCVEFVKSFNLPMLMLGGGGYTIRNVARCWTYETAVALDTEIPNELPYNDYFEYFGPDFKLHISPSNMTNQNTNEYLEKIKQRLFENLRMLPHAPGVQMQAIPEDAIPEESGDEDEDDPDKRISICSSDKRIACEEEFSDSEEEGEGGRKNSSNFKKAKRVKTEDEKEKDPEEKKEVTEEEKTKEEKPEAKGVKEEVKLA
# Procedure, shortened: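 FLAG-tagged human HDAC1 was expressed transiently in 293T cells (pcDNA3-HDAC1), immunoprecipitated with anti-FLAG M2 and eluted with FLAG peptide. Enzyme was incubated with 2 mM stock Ac-KGLGK(Ac)-MCA in 20 mM Tris-HCl pH 8.0, 150 mM NaCl, 10% glycerol, 100 μM DTT, for 30 min at 37 °C. Trypsin then released AMC, read by fluorescence. IC50 is the mean of ≥3 dose-response curves; FK228 reference run alongside.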
# [8] = Cytotoxicity against human DMS273 cells by SRB assay; type: functional; conditions: DMS-273; procedure, shortened: as §1
# [9] = target: T2, Protein deacetylase HDAC6 (Mus musculus, UniProt Q9Z2V5); test: Inhibition of mouse HDAC6 expressed in human 293T cells using Ac-KGLGK(Ac)-MCA as substrate after 30 mins by fluorescence assay; type: cell-based
# T2 sequence (Q9Z2V5 whole entry): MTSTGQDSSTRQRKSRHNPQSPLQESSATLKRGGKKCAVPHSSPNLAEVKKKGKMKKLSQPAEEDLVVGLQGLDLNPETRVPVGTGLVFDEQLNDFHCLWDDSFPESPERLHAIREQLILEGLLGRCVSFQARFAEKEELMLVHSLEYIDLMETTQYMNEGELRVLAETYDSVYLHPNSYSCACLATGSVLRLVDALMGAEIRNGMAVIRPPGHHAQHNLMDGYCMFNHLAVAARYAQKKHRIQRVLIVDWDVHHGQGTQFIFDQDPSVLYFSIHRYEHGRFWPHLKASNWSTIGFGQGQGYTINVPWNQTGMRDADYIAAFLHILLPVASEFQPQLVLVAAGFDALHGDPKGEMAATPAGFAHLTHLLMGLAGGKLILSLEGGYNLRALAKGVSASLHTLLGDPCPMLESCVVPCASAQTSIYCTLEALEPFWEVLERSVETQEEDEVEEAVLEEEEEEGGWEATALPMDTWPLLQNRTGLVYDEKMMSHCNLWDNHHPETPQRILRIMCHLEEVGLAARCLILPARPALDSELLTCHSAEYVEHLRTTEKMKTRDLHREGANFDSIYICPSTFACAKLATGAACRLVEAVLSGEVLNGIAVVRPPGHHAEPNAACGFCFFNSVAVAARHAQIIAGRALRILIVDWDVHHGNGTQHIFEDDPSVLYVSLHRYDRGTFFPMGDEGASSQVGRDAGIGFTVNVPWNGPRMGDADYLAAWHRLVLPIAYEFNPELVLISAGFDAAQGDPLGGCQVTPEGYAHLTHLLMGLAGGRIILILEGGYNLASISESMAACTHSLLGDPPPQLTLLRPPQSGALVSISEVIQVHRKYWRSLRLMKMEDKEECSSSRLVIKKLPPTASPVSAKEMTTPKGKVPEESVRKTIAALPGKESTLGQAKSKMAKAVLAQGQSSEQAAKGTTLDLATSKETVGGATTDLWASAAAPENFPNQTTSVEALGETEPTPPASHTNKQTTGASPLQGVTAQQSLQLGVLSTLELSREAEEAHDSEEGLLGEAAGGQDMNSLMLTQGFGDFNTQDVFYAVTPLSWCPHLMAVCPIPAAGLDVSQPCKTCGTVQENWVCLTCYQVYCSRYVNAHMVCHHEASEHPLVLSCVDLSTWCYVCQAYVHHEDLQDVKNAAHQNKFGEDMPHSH
# [10] = Cytotoxicity against human OVCAR4 cells by SRB assay; type: functional; conditions: OVCAR-4; procedure, shortened: as §1
# [11] = test system: SF-295; test: Cytotoxicity against human SF295 cells by SRB assay; type: functional; procedure, shortened: as §1
# [12] = test system: HCT-15; test: Cytotoxicity against human HCT15 cells by SRB assay; type: functional; procedure, shortened: as §1
# [13] = test system: HT-29; test: Cytotoxicity against human HT-29 cells by SRB assay; type: functional; procedure, shortened: as §1
# [14] = test system: U-251; test: Cytotoxicity against human U251 cells by SRB assay; type: functional; procedure, shortened: as §1
# [15] = Cytotoxicity against human MKN1 cells by SRB assay; type: functional; conditions: MKN-1; procedure, shortened: as §1
# [16] = test system: HCT-116; test: Cytotoxicity against human HCT116 cells by SRB assay; type: functional; procedure, shortened: as §1
# [17] = Cytotoxicity against human MKN45 cells by SRB assay; type: functional; conditions: MKN-45; procedure, shortened: as §1
# [18] = Cytotoxicity against human SNB78 cells by SRB assay; type: functional; conditions: SNB-78; procedure, shortened: as §1
# [19] = test system: NCI-H226; test: Cytotoxicity against human NCI-H226 cells by SRB assay; type: functional; procedure, shortened: as §1
# [20] = Cytotoxicity against human MKN7 cells by SRB assay; type: functional; conditions: MKN-7; procedure, shortened: as §1
# [21] = Cytotoxicity against human HBC4 cells by SRB assay; type: functional; procedure, shortened: as §1
# [22] = test system: MDA-MB-231; test: Cytotoxicity against human MDA-MB-231 cells by SRB assay; type: functional; procedure, shortened: as §1
# [23] = Cytotoxicity against human MKN74 cells by SRB assay; type: functional; conditions: MKN-74; procedure, shortened: as §1
# [24] = test system: NCI-H460; test: Cytotoxicity against human NCI-H460 cells by SRB assay; type: functional; procedure, shortened: as §1
# [25] = target: T1, Histone deacetylase 1; test: Inhibition of human HDAC1 expressed in human 293T cells using Ac-KGLGK(Ac)-MCA as substrate after 30 mins by fluorescence assay
# [26] = Cytotoxicity against human DMS114 cells by SRB assay; type: functional; conditions: DMS-114; procedure, shortened: as §1
# [27] = test system: SK-OV-3; test: Cytotoxicity against human SKOV3 cells by SRB assay; type: functional; procedure, shortened: as §1
# [28] = Cytotoxicity against human OVCAR5 cells by SRB assay; type: functional; conditions: OVCAR-5; procedure, shortened: as §1
# [29] = Cytotoxicity against human MKN28 cells by SRB assay; type: functional; conditions: MKN-28; procedure, shortened: as §1
# [30] = Cytotoxicity against human BSY1 cells by SRB assay; type: functional; conditions: BSY-1; procedure, shortened: as §1
# [31] = test system: SNB-75; test: Cytotoxicity against human SNB75 cells by SRB assay; type: functional; procedure, shortened: as §1
# [32] = test system: OVCAR-8; test: Cytotoxicity against human OVCAR8 cells by SRB assay; type: functional; procedure, shortened: as §1
# [33] = Cytotoxicity against human HBC5 cells by SRB assay; type: functional; procedure, shortened: as §1
# [34] = test system: DU-145; test: Cytotoxicity against human DU145 cells by SRB assay; type: functional; procedure, shortened: as §1
# [35] = test system: NCI-H23; test: Cytotoxicity against human NCI-H23 cells by SRB assay; type: functional; procedure, shortened: as §1
# [36] = test system: SF-539; test: Cytotoxicity against human SF539 cells by SRB assay; type: functional; procedure, shortened: as §1
# [37] = Cytotoxicity against human RXF631L cells by SRB assay; type: functional; conditions: RXF 631; procedure, shortened: as §1
# [38] = test system: ACHN; test: Cytotoxicity against human ACHN cells by SRB assay; type: functional; procedure, shortened: as §1
# [39] = test system: MCF7; test: Cytotoxicity against human MCF7 cells by SRB assay; type: functional; procedure, shortened: as §1
# [40] = test system: HCC 2998; test: Cytotoxicity against human HCC2998 cells by SRB assay; type: functional; procedure, shortened: as §1
# [41] = test system: KM12; test: Cytotoxicity against human KM12 cells by SRB assay; type: functional; procedure, shortened: as §1
# [42] = test system: A549; test: Cytotoxicity against human A549 cells by SRB assay; type: functional; procedure, shortened: as §1
# [43] = test system: SF-268; test: Cytotoxicity against human SF268 cells by SRB assay; type: functional; procedure, shortened: as §1
smiles,measurement,setting,value
CC[C@H](C)[C@H]1NC(=O)[C@H]2CSSCC/C=C/[C@H](CC(=O)N[C@H](CCSC)C(=O)N2)OC(=O)C[C@@H]1O [THAILANDEPSIN A],GI50,[1],2.8 nM
same,GI50,[2],1.1 nM
same,GI50,[3],0.42 nM
same,GI50,[4],2.5 nM
same,Ratio IC50,[5],992
same,GI50,[6],8.3 nM
same,Ratio IC50,[7],3
same,GI50,[8],2.7 nM
same,IC50,[9],992 nM
same,GI50,[10],5 nM
same,GI50,[11],2.3 nM
same,GI50,[12],100 nM
same,GI50,[13],0.74 nM
same,GI50,[14],4.4 nM
same,GI50,[15],2.5 nM
same,GI50,[16],0.51 nM
same,GI50,[17],14 nM
same,GI50,[18],11 nM
same,GI50,[19],2.7 nM
same,GI50,[20],10 nM
same,GI50,[21],3.8 nM
same,GI50,[22],2.6 nM
same,GI50,[23],2.9 nM
same,GI50,[24],0.53 nM
same,IC50,[25],1 nM
same,GI50,[26],3.2 nM
same,GI50,[27],1.9 nM
same,GI50,[28],1.6 nM
same,GI50,[29],16 nM
same,GI50,[30],5 nM
same,GI50,[31],1.4 nM
same,GI50,[32],0.72 nM
same,GI50,[33],2.3 nM
same,GI50,[34],3.1 nM
same,GI50,[35],3.3 nM
same,GI50,[36],0.7 nM
same,GI50,[37],2.3 nM
same,GI50,[38],6.6 nM
same,GI50,[39],2.8 nM
same,GI50,[40],2.6 nM
same,GI50,[41],3.6 nM
same,GI50,[42],0.85 nM
same,GI50,[43],4.1 nM
CC(C)[C@H]1NC(=O)[C@H]2CSSCC/C=C/[C@H](CC(=O)N[C@H](C)C(=O)N2)OC(=O)C[C@@H]1O,Ratio IC50,[5],485
CCC(C)[C@H]1NC(=O)[C@H]2CSSCC/C=C/[C@H](CC(=O)N[C@H](C)C(=O)N2)OC(=O)C[C@@H]1O (stereo not given in full),Ratio IC50,[5],636
